Test results taken from ChEMBL document CHEMBL4602724, “Validating the 1,2-Difluoro Motif As a Hybrid Bioisostere of CF3 and Et Using Matrix Metalloproteinases As Structural Probes” (J Med Chem, 2020).

Columns and labels:
[1] = biological target: 72 kDa type IV collagenase (Homo sapiens, UniProt P08253); experiment: Inhibition of human active MMP2 using (7-methoxycoumarin-4-yl)acetyl-Pro-Leu-Gly-Leu-(3-(2,4-dinitrophenyl)-L-2,3-diamino-propionyl)Ala-Arg-NH2 as substrate preincubated for 30 mins followed by substrate addition and measured for 10 mins by fluorescence assay
Sequence of 72 kDa type IV collagenase (P08253 whole entry): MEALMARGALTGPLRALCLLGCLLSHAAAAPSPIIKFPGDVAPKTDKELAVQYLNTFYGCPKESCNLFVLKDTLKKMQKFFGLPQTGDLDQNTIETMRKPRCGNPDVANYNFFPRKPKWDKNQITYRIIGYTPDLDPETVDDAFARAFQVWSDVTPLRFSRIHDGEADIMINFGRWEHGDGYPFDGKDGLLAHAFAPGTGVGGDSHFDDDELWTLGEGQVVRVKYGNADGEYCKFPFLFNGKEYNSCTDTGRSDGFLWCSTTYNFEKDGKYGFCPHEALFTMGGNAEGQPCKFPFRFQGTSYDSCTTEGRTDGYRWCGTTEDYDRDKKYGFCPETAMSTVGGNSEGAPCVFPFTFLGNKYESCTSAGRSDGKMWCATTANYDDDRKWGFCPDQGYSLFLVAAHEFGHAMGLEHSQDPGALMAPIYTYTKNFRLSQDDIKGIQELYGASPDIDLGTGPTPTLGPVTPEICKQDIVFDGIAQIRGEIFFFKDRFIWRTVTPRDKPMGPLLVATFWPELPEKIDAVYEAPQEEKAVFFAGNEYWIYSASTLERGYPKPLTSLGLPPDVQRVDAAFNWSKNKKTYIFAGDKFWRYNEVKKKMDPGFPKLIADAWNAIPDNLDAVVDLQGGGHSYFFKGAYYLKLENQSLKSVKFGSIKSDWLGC
How it was run: (§1)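 Human active enzyme at 2 nM was preincubated with compound (10 pM–1 mM) for 30 min at 37 °C in 50 mM Tris·HCl pH 7.5 with 0.2 M NaCl, 5 mM CaCl2, […] ZnSO4 and 0.05% Brij 35. Substrate was then added and fluorescence (ex 330/em 390 nm) followed at 37 °C. Initial 10-min linear rates were plotted against inhibitor concentration. IC50 is the mean of three experiments.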

Collagenase 3 = Collagenase 3 (Homo sapiens, UniProt P45452); experiment: Inhibition of human active MMP13 using (7-methoxycoumarin-4-yl)acetyl-Pro-Leu-Gly-Leu-(3-(2,4-dinitrophenyl)-L-2,3-diamino-propionyl)Ala-Arg-NH2 as substrate preincubated for 30 mins followed by substrate addition and measured for 10 mins by fluorescence assay; how it was run: as §1
[2] = biological target: Matrix metalloproteinase-9 (Homo sapiens, UniProt P14780); experiment: Inhibition of human active MMP9 using (7-methoxycoumarin-4-yl)acetyl-Pro-Leu-Gly-Leu-(3-(2,4-dinitrophenyl)-L-2,3-diamino-propionyl)Ala-Arg-NH2 as substrate preincubated for 30 mins followed by substrate addition and measured for 10 mins by fluorescence assay; how it was run: as §1
Sequence of Matrix metalloproteinase-9 (P14780 whole entry): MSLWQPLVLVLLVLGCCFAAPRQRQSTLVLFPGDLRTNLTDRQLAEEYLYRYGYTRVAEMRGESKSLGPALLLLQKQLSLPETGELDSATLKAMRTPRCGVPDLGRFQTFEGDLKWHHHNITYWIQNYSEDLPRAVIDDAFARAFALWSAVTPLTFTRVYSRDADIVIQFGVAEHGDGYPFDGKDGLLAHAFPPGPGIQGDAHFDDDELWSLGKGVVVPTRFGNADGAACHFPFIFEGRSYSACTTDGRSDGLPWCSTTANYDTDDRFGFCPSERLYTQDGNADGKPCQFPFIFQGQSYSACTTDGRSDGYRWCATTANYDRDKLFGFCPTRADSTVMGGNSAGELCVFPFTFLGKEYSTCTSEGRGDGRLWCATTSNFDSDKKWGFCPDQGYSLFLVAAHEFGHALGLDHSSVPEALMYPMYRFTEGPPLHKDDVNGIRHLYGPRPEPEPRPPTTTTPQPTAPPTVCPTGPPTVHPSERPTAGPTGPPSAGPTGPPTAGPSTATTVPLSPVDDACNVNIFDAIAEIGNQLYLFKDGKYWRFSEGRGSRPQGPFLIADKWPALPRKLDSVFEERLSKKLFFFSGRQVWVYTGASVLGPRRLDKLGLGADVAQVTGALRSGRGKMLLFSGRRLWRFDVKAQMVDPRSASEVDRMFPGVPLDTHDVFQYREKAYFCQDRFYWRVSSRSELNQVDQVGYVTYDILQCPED

Neutrophil collagenase = Neutrophil collagenase (Homo sapiens, UniProt P22894); experiment: Inhibition of human active MMP8 using (7-methoxycoumarin-4-yl)acetyl-Pro-Leu-Gly-Leu-(3-(2,4-dinitrophenyl)-L-2,3-diamino-propionyl)Ala-Arg-NH2 as substrate preincubated for 30 mins followed by substrate addition and measured for 10 mins by fluorescence assay; how it was run: as §1
Sequence of Neutrophil collagenase (P22894 whole entry): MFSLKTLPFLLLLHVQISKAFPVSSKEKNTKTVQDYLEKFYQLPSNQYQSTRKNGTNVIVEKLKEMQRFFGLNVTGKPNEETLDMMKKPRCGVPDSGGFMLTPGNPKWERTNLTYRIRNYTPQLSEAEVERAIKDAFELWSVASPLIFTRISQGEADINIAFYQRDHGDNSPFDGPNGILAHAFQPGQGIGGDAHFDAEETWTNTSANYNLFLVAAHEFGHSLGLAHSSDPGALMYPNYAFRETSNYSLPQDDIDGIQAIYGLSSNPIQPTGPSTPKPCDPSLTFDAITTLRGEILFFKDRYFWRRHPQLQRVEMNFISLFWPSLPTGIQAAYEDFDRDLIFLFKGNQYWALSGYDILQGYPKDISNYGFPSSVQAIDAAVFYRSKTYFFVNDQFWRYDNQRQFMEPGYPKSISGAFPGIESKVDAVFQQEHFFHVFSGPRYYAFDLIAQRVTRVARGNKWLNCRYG

SMILES | IC50 ([1]; read-out: IC50) | IC50 (Collagenase 3; read-out: IC50) | IC50 ([2]; read-out: IC50) | IC50 (Neutrophil collagenase; read-out: IC50) | IC50 [1] | IC50 (Collagenase 3) | IC50 [2] | IC50 (Neutrophil collagenase)
CCCCCCCCC1(Cc2ccccc2)C(=O)NC(=O)NC1=O | 288 nM | 214 nM | 22 nM | 157 nM | – | – | – | –
CCCCCCCCCC1(Cc2ccccc2)C(=O)NC(=O)NC1=O | 210 nM | 180 nM | 5 nM | 96 nM | – | – | – | –
CC(C)CCCCCCCC1(Cc2ccccc2)C(=O)NC(=O)NC1=O | – | – | – | – | Nd(Insoluble) | Nd(Insoluble) | Nd(Insoluble) | Nd(Insoluble)
O=C1NC(=O)C(CCCCCCCC(F)(F)F)(Cc2ccccc2)C(=O)N1 | 567 nM | 753 nM | 52 nM | 229 nM | – | – | – | –
CCCCCCCCC1(Cc2ccc(OC)cc2)C(=O)NC(=O)NC1=O | 42 nM | 94 nM | 3 nM | 73 nM | – | – | – | –
CCCCCCCCCC1(Cc2ccc(OC)cc2)C(=O)NC(=O)NC1=O | 94 nM | 83 nM | 93 nM | 84 nM | – | – | – | –
COc1ccc(CC2(CCCCCCCC(C)C)C(=O)NC(=O)NC2=O)cc1 | 207 nM | 225 nM | 60 nM | 281 nM | – | – | – | –
COc1ccc(CC2(CCCCCCCC(F)(F)F)C(=O)NC(=O)NC2=O)cc1 | 209 nM | 177 nM | 62 nM | 187 nM | – | – | – | –
COc1ccc(CC2(CCCCCCC(F)CF)C(=O)NC(=O)NC2=O)cc1 (stereo not drawn) | 411 nM | 17 nM | 47 nM | 165 nM | – | – | – | –
O=C1NC(=O)C(CCCCCCCC(F)CF)(Cc2ccccc2)C(=O)N1 (stereo not drawn) | 320 nM | 163 nM | 60 nM | 180 nM | – | – | – | –
O=C1NC(=O)C(CCCCCCC(F)CF)(Cc2ccccc2)C(=O)N1 (stereo not drawn) | 253 nM | 127 nM | 123 nM | 125 nM | – | – | – | –
COc1ccc(CC2(CCCCCCCC(F)CF)C(=O)NC(=O)NC2=O)cc1 (racemic) | 139 nM | 64 nM | 26 nM | 110 nM | – | – | – | –
